How the values were obtained:
Assay type in all cases: functional
Conditions in all cases: ATCC 25177, 288 h, read-out: DIZ
[1] = tested on: Mycobacterium tuberculosis; test: Antimycobacterial activity against Mycobacterium tuberculosis ATCC 25177 at 10 ug after 12 days by disc diffusion assay
Outline: (§1)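 Compound dissolved in EtOH and loaded onto sterile filter-paper discs. Dried discs were placed on an inoculated agar plate and incubated 12 days at 37 °C. The diameter of the inhibition zone was then measured.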

[2] = tested on: Mycobacterium tuberculosis; test: Antimycobacterial activity against Mycobacterium tuberculosis ATCC 25177 at 5 ug after 12 days by disc diffusion assay; outline: as §1
[3] = tested on: Mycobacterium tuberculosis; test: Antimycobacterial activity against Mycobacterium tuberculosis ATCC 25177 at 1 ug after 12 days by disc diffusion assay; outline: as §1

Work on `CN[C@@H]1[C@H](O[C@H]2[C@H](O[C@H]3[C@H](O)[C@@H](O)[C@H](N=C(N)N)[C@@H](O)[C@@H]3N=C(N)N)O[C@@H](C)[C@]2(O)C=O)O[C@@H](CO)[C@H](O)[C@H]1O` [STREPTOMYCIN] yielded a zone of inhibition at 10 µg/disc [1] of 40 mm, a zone of inhibition at 5 µg/disc [2] of 30 mm and a zone of inhibition at 1 µg/disc [3] of 0 mm.
